From ChEMBL document CHEMBL3596173, “Structural Requirements for CNS Active Opioid Glycopeptides” (J Med Chem, 2015) come the findings set out here.

The test system of experiment [1] is Mus musculus. Description: Antinociceptive activity in iv dosed CD-1 mouse assessed as time duration of activity by 55 degC warm water tail-flick test. The format is functional. In short, it runs like this:
(§1)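 Male CD-1 mice (27−30 g), 8−10 per group. Compound in 0.9% saline, injected into the tail vein at 0.1 mL/10 g after the vein was dilated in 40 °C water. Tail immersion in 55 °C water, with baseline latency first and 5 s non-responders excluded. Tested at intervals post-dose. %Antinociception = 100(test − control latency)/(10 − control latency). A50 values obtained.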

Experiment [2] addresses T1, Delta-type opioid receptor (Homo sapiens, UniProt P41143). Kind of experiment: Displacement of [3H]-naltrindole from human delta opioid receptor expressed in CHO cells after 3 hrs by scintillation counting analysis. The format is cell-based. In short, it runs like this:
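Binding used CHO-cell membranes bearing human δ receptor and 0.2 nM (final) [3H]naltrindole, incubated 3 h at 25 °C in 50 mM Tris-HCl pH 7.5. Nonspecific binding was defined with 100 μM naloxone. Samples were glass-fiber filtered, washed with cold buffer and scintillation counted. IC50 came from a log-probit least-squares fit and was converted to Ki as IC50/(1+S).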
On the technique in general: Displacement assays read how much labelled ligand stays bound in the presence of the test substance.

The target of the next experiment is Mu-type opioid receptor (Homo sapiens, UniProt P35372). Description: Displacement of [3H]-DAMGO from human mu opioid receptor expressed in CHO cells after 60 mins by scintillation counting analysis. The format is cell-based. In short, it runs like this:
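Membranes from CHO cells stably expressing human μ receptor were incubated with 0.25 nM (final) [3H]DAMGO in 50 mM Tris-HCl pH 7.5 for 60 min at 25 °C. Bound radioligand was separated by glass-fiber filtration with cold buffer washes and counted by scintillation. IC50 came from a least-squares log-probit fit, and Ki from IC50/(1+S).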

In experiment [3] the test system is Mus musculus. Description: Antinociceptive activity in icv dosed CD-1 mouse by 55 degC warm water tail-flick test. The format is functional. Put shortly: (§2)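 Male CD-1 mice (27−30 g), 8−10 per group. Compound in distilled water, given icv under light ether anaesthesia, 2 mm caudal and 2 mm lateral from bregma. 55 °C warm-water tail-flick: baseline latency taken first, and mice not responding within 5 s excluded. Retested at various times after dosing. %Antinociception = 100(test − control latency)/(10 − control latency). A50 doses derived.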
Background: In hot-plate and tail-flick tests a longer latency is read as antinociception.

The target of experiment [4] is T2, Kappa-type opioid receptor (Homo sapiens, UniProt P41145). Kind of experiment: Displacement of [3H]-U69593 from human kappa opioid receptor expressed in CHO cells after 60 mins by scintillation counting analysis. The format is cell-based. In short, it runs like this:
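Human κ receptor stably expressed in CHO cells was used as a membrane prep. It was incubated with 1 nM (final) [3H]U69,593 for 60 min at 25 °C in 50 mM Tris-HCl pH 7.5, with 10 μM naloxone defining nonspecific binding. Samples were filtered through glass-fiber filters presoaked ≥30 min in 0.1% polyethylenimine, washed cold and scintillation counted. Ki was derived from a log-probit IC50 via IC50/(1+S).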

Experiment [5] has as its system Mus musculus. Description: Antinociceptive activity in iv dosed CD-1 mouse by 55 degC warm water tail-flick test. In kind it is functional. Put shortly:
as §1

For experiment [6], the system named is Mus musculus. Kind of experiment: Antinociceptive activity in icv dosed CD-1 mouse assessed as time required to show maximum activity by 55 degC warm water tail-flick test. The format is functional. In short, it runs like this: as §2
Experiment [7] deals with Mus musculus. Description: Antinociceptive activity in iv dosed CD-1 mouse assessed as time required to show maximum activity by 55 degC warm water tail-flick test. The format is functional. In short, it runs like this:
as §1

Experiment [8] deals with T1, Delta-type opioid receptor. Description: Binding affinity to delta opioid receptor (unknown origin). In short, it runs like this:
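Membranes from CHO cells stably expressing the human δ-opioid receptor. Incubated 3 h at 25 °C with 0.2 nM [3H]naltrindole in 50 mM Tris-HCl, pH 7.5. Nonspecific binding with 100 μM naloxone. Glass-fibre filtration, cold-buffer washes, scintillation counting. IC50 from log-probit least-squares fit, converted to Ki.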

Experiment [9] deals with T2, Kappa-type opioid receptor. Description: Binding affinity to kappa opioid receptor (unknown origin). Put shortly: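 CHO cell membranes stably expressing the human κ-opioid receptor. Incubated with 1 nM [3H]U69,593 for 60 min at 25 °C in 50 mM Tris-HCl, pH 7.5. Naloxone 10 μM defined nonspecific binding. Filters presoaked at least 30 min in 0.1% polyethylenimine, then washed and counted. Ki calculated from IC50 (log-probit fit).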

The target in experiment [10] is T1, Delta-type opioid receptor. Description: Displacement of [3H]-naltrindole from human delta opioid receptor expressed in CHO cells at 10 uM after 3 hrs by scintillation counting analysis relative to control. The format is cell-based.
Experiment [11] concerns the target T2, Kappa-type opioid receptor. Kind of experiment: Displacement of [3H]-U69593 from human kappa opioid receptor expressed in CHO cells at 10 uM after 60 mins by scintillation counting analysis […]. In kind it is cell-based.
Experiment [12] has as its system Mus musculus. Kind of experiment: Antinociceptive activity in icv dosed ICR mouse by 55 degC warm water tail-flick test. The format is functional.
For experiment [13], the system named is Mus musculus. Kind of experiment: Antinociceptive activity in iv dosed ICR mouse by 55 degC warm water tail-flick test. In kind it is functional.
The subject of experiment [14] is Mus musculus. Kind of experiment: Antinociceptive activity in icv dosed CD-1 mouse assessed as time duration of activity by 55 degC warm water tail-flick test. In kind it is functional. Put shortly: as §2

Starred links: 1 amine or outer side, 2 acyl side, 3 side chain; linkers in the order of their positions; H or OH if unused. Positions of bridges follow the written chain, without caps; N, C: chain ends. Non-standard residues stand in square brackets, D forms with d. Residues, ends and D or L forms follow the SMILES beside them. *: point of attachment. X1 = OC[C@H]1O[C@@H](O[C@H]2[C@H](O)[C@@H](O)[C@H](*)O[C@@H]2CO)[C@H](O)[C@@H](O)[C@@H]1O; βGlc = OC[C@H]1O[C@@H](*)[C@H](O)[C@@H](O)[C@@H]1O; dPen = CC(C)(S)[C@@H](N)C(=O)O; CH2CH2 = C(C[*:2])[*:1]; Aib = CC(C)(N)C(=O)O; Ava = NCCCCC(=O)O; GABA = NCCCC(=O)O

Chain of Mu-type opioid receptor (P35372 whole entry): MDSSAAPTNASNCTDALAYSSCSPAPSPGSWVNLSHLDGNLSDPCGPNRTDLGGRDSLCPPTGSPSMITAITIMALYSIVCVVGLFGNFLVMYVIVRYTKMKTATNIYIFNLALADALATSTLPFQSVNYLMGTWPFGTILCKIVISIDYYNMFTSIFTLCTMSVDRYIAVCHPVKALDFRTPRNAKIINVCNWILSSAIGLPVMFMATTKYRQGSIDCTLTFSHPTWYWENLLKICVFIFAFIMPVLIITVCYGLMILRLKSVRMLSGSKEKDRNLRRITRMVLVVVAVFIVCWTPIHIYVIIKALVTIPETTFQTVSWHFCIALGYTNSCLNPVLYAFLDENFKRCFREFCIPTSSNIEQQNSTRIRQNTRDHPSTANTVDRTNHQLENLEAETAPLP
T2 sequence (P41145 whole entry): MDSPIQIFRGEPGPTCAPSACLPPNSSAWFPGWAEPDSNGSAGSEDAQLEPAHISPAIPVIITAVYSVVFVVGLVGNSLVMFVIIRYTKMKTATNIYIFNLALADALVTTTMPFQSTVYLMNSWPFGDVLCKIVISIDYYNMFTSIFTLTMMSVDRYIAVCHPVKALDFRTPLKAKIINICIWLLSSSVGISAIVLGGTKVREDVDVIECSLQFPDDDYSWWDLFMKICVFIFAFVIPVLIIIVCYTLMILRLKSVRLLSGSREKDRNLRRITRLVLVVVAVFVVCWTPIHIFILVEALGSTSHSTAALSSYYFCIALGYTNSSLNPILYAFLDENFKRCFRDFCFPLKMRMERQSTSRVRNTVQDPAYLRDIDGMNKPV
T1 sequence (P41143 whole entry): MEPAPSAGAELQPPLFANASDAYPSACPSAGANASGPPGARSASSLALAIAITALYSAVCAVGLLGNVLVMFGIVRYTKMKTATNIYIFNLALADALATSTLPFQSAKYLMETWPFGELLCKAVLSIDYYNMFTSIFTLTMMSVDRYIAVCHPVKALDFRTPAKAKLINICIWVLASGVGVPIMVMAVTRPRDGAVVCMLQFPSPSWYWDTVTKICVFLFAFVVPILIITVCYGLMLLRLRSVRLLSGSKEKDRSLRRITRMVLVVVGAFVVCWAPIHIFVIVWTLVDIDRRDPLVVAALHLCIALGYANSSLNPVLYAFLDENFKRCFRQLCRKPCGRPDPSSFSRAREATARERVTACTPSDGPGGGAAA

The Ki is a dissociation constant, usually derived from enzyme kinetics or from competition with a known ligand. A high value points to lower affinity. In the case of `CC(C)C[C@H](NC(=O)[C@H](CO[C@@H]1O[C@H](CO)[C@@H](O[C@@H]2O[C@H](CO)[C@@H](O)[C@H](O)[C@H]2O)[C@H](O)[C@H]1O)NC(=O)[C@H](CCCCN)NC(=O)[C@H](CC(C)C)NC(=O)[C@H](C)NC(=O)[C@H](CCCCN)NC(=O)[C@H](CCC(=O)O)NC(=O)C(C)(C)NC(=O)[C@H](CC(C)C)NC(=O)[C@H](CC(N)=O)NC(=O)CCCNC(=O)[C@H](CC(C)C)NC(=O)[C@H](Cc1ccccc1)NC(=O)CNC(=O)[C@@H](NC(=O)[C@@H](N)Cc1ccc(O)cc1)[C@@H](C)O)C(N)=O` (H-YTGFL[GABA]NL[Aib]EKALKS(X1)L-NH2), the Time in the experiment with Mus musculus [1] was determined as 180 min. Further, the Ki is 17 nM in experiment [2], 13 nM at Mu-type opioid receptor and 52 nM in [4]. The A50 in the experiment on Mus musculus [3] was 0.165 nmol; in the experiment with Mus musculus [5] it was 1.13 µmol/kg.

In the case of `CC(C)C[C@H](NC(=O)[C@H](CO[C@@H]1O[C@H](CO)[C@@H](O)[C@H](O)[C@H]1O)NC(=O)[C@H](CCCCN)NC(=O)[C@H](CC(C)C)NC(=O)[C@H](C)NC(=O)[C@H](CCCCN)NC(=O)[C@H](CCC(=O)O)NC(=O)C(C)(C)NC(=O)[C@H](CC(C)C)NC(=O)[C@H](CC(N)=O)NC(=O)CCCCNC(=O)[C@H](CC(C)C)NC(=O)[C@H](Cc1ccccc1)NC(=O)CNC(=O)[C@@H](NC(=O)[C@@H](N)Cc1ccc(O)cc1)[C@@H](C)O)C(N)=O` (H-YTGFL[Ava]NL[Aib]EKALKS(βGlc)L-NH2), the Ki in experiment [2] is 3.8 nM; at Mu-type opioid receptor, 1.4 nM; in experiment [4], 12 nM. Further, the Time with Mus musculus [6] turned out to be 10 min; with Mus musculus [7] it was 30 min. The A50 in the experiment on Mus musculus [3] was 0.371 nmol; with Mus musculus [5], 0.36 µmol/kg.

As for `CC1(C)SCCSC[C@@H](NC(=O)[C@@H](N)Cc2ccc(O)cc2)C(=O)N[C@@H](Cc2ccccc2)C(=O)N[C@H]1C(N)=O` (H-Y[dC]F[dPen]-NH2; linker 2-4 via CH2CH2), the Ki in experiment [8] was 24.8 nM; in experiment [9], 2000 nM.

`CC(C)C[C@H](NC(=O)[C@H](CO[C@@H]1O[C@H](CO)[C@@H](O)[C@H](O)[C@H]1O)NC(=O)[C@H](CCCCN)NC(=O)[C@H](CC(C)C)NC(=O)[C@H](C)NC(=O)[C@H](CCC(=O)O)NC(=O)[C@H](CCC(=O)O)NC(=O)C(C)(C)NC(=O)[C@H](CC(C)C)NC(=O)[C@H](CC(N)=O)NC(=O)CNC(=O)CNC(=O)[C@H](Cc1ccccc1)N(C)C(=O)CNC(=O)[C@@H](C)NC(=O)[C@@H](N)Cc1ccc(O)cc1)C(N)=O`: the Activity in experiment [10] and in experiment [11] was 0% throughout.

With `CC(C)C[C@H](NC(=O)[C@H](CO[C@@H]1O[C@H](CO)[C@@H](O)[C@H](O)[C@H]1O)NC(=O)[C@H](CCCCN)NC(=O)[C@H](CC(C)C)NC(=O)[C@H](C)NC(=O)[C@H](CCCCN)NC(=O)[C@H](CCC(=O)O)NC(=O)C(C)(C)NC(=O)[C@H](CC(C)C)NC(=O)[C@H](CC(N)=O)NC(=O)[C@@H]1CCCN1C(=O)[C@H](CC(C)C)NC(=O)[C@H](Cc1ccccc1)NC(=O)CNC(=O)[C@@H](NC(=O)[C@@H](N)Cc1ccc(O)cc1)[C@@H](C)O)C(N)=O`, the values for the Ki (in experiment [2]; at Mu-type opioid receptor; in experiment [4]) were 3.6 nM, 2.6 nM and 2.3 nM, respectively. The Time with Mus musculus [6] is listed as 10 min; with Mus musculus [7], 30 min. Further, the A50 was 0.739 nmol in the experiment with Mus musculus [3] and 0.36 µmol/kg with Mus musculus [5].

Regarding `CC(C)C[C@H](NC(=O)[C@H](CO[C@@H]1O[C@H](CO)[C@@H](O)[C@H](O)[C@H]1O)NC(=O)[C@H](CCCCN)NC(=O)[C@H](CC(C)C)NC(=O)[C@H](C)NC(=O)[C@H](CC(N)=O)NC(=O)[C@H](CCC(=O)O)NC(=O)C(C)(C)NC(=O)[C@H](CC(C)C)NC(=O)[C@H](CC(N)=O)NC(=O)CNC(=O)CNC(=O)[C@H](Cc1ccccc1)N(C)C(=O)CNC(=O)[C@@H](C)NC(=O)[C@@H](N)Cc1ccc(O)cc1)C(N)=O`, the Activity in experiment [10] and in [11] was 0% each time. Besides, the Ki at Mu-type opioid receptor came out at 1200 nM.

As to `CC(C)C[C@H](NC(=O)[C@H](CO[C@@H]1O[C@H](CO)[C@@H](O)[C@H](O)[C@H]1O)NC(=O)[C@H](CCCCN)NC(=O)[C@H](CC(C)C)NC(=O)[C@H](C)NC(=O)[C@H](CC(N)=O)NC(=O)[C@H](CC(N)=O)NC(=O)C(C)(C)NC(=O)[C@H](CC(C)C)NC(=O)[C@H](CC(N)=O)NC(=O)CNC(=O)CNC(=O)[C@H](Cc1ccccc1)N(C)C(=O)CNC(=O)[C@@H](C)NC(=O)[C@@H](N)Cc1ccc(O)cc1)C(N)=O`, the Activity in [10] is 0%; in experiment [11] it was 16%. Further, on Mu-type opioid receptor, the affinity corresponds to a Ki of 120 nM.

Take `CC(C)C[C@H](NC(=O)[C@H](Cc1ccccc1)NC(=O)CNC(=O)[C@@H](NC(=O)[C@@H](N)Cc1ccc(O)cc1)[C@@H](C)O)C(=O)N[C@@H](CO[C@@H]1O[C@H](CO)[C@@H](O[C@@H]2O[C@H](CO)[C@@H](O)[C@H](O)[C@H]2O)[C@H](O)[C@H]1O)C(N)=O` (H-YTGFLS(X1)-NH2): the results for the Ki (in [2]; at Mu-type opioid receptor; in experiment [4]) were 9.2 nM, 5 nM and 42 nM, respectively. The A50 with Mus musculus [12] came to 0.018 nmol; in the experiment on Mus musculus [13], 4.07 µmol/kg.

As to `CC(C)C[C@H](NC(=O)[C@H](CO[C@@H]1O[C@H](CO)[C@@H](O)[C@H](O)[C@H]1O)NC(=O)[C@H](CCCCN)NC(=O)[C@H](CC(C)C)NC(=O)[C@H](C)NC(=O)[C@H](CCCCN)NC(=O)[C@H](CCC(=O)O)NC(=O)C(C)(C)NC(=O)[C@H](CC(C)C)NC(=O)[C@H](CC(N)=O)NC(=O)CCCNC(=O)[C@H](CC(C)C)NC(=O)[C@H](Cc1ccccc1)NC(=O)CNC(=O)[C@@H](NC(=O)[C@@H](N)Cc1ccc(O)cc1)[C@@H](C)O)C(N)=O` (H-YTGFL[GABA]NL[Aib]EKALKS(βGlc)L-NH2), the values for the Time in the experiment on Mus musculus [14], in the experiment with Mus musculus [6] and with Mus musculus [7] were 90 min, 10 min and 30 min, respectively. Moreover, the figures for the Ki (in [2]; at Mu-type opioid receptor; in [4]) were 4.2 nM, 4.3 nM and 11 nM, respectively. Also, the results for the A50 with Mus musculus [3] and in the experiment on Mus musculus [5] were 0.046 nmol and 0.31 µmol/kg, respectively.
